According to article PMC9632315 (The Oncologist, 2022):
Several values for one entry are separate records, joined by “and”; a condition that tells them apart may be missing. Equal entries are not always repeated.

Key:
[1] = test system: advanced melanoma; conditions: patients with advanced melanoma; median follow-up of 12.4 months; cited from earlier work
[2] = Epacadostat plasma pharmacokinetics, noncompartmental analysis; assay type: in vivo, human; conditions: steady state cycle 1/day 8; for AUC / half-life / Tmax: human, plasma, oral; for AUC: AUC0-τ; for half-life: t ½; for Tmax: t max, median (range)
Outline: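 Test compound 100 mg oral bid (B, C); pembrolizumab 200 mg IV q3w. A: oxaliplatin 85, leucovorin 400, 5-FU 400 mg/m2 bolus then 1200 mg/m2 per day over 46 h; days 1, 15, 28-day cycles. B: nab-paclitaxel 125, gemcitabine 1000 mg/m2; days 1, 8, 15, 28-day cycles. C: paclitaxel 200 mg/m2, carboplatin AUC 6; day 1, 21-day cycles.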

[3] = test system: plasma kynurenine production; conditions: cited from earlier work
[4] = test system: IDO1; conditions: patients with advanced solid tumors; cited from earlier work
[5] = stated without reference; cited from earlier work
[6] = group A, mFOLFOX6, individual value (n ≤ 2)
[7] = group C, paclitaxel and carboplatin, individual values (n ≤ 2)
[8] = group D, pemetrexed and platinum agent, individual value (n ≤ 2)
[9] = group G, 5-FU and platinum agent, individual values (n ≤ 2)
[10] = 100 mg twice daily, group B, nab-paclitaxel and gemcitabine, individual value (n ≤ 2)

In the case of “placebo plus pembrolizumab: ECHO-301/KEYNOTE-252 control arm: placebo plus the PD-1 inhibitor pembrolizumab”, the “OS (median)” value [1] is given as “not reached”.
`NS(=O)(=O)NCCNc1nonc1C(=NO)Nc1ccc(F)c(Br)c1` [Epacadostat] showed a CLss/F [2, 6] of 81.7 L/h, a CLss/F ([2]; group B, nab-paclitaxel and gemcitabine, individual value (n ≤ 2)) of 82.6 L/h and an AUC0-τ [2, 7] of 2.44 µM·h. The CLss/F [2, 7] was 70.4 L/h and 93.5 L/h, the “t ½” value [2, 7] was 2.62 h and 1.07 h and the AUC0-τ [2, 8] was 1.81 µM·h. The CLss/F [2, 8] was 126 L/h, the AUC0-τ [2, 9] was 2.81 µM·h and the CLss/F [2, 9] was 76.8 L/h and 81.3 L/h. The “t ½” value [2, 9] was 1.30 h, the AUC [2, 10] was 2.76 µM·h and the AUC ([2]; 100 mg twice daily, group C, paclitaxel and carboplatin, individual values (n ≤ 2)) was 3.24 µM·h. For the same molecule, the half-life [2, 10] was 1.42 h, the AUC [2, 6] was 2.79 µM·h and the AUC [2, 9] was 2.97 µM·h. For the same molecule, the Tmax ([2]; group A, mFOLFOX6, N=6) was 2.9 h, the Tmax ([2]; group F, gemcitabine and platinum agent, N=7) was 2.1 h and the Tmax ([2]; group G, 5-FU and platinum agent, N=8) was 3.1 h. The half-life [2, 6] was 1.78 h, the half-life [2, 8] was 1.3 h and the half-life [2, 9] was 1.35 h. The maximally tolerated dose [3] was 600 mg BID, the “epacadostat dose required for suppression of plasma kynurenine production” value ([3]; in combination with pembrolizumab, retrospective analysis) was 600 mg BID and the “metabolism of tryptophan to kynurenine, whole blood assays” value [4] was “effectively inhibits”. For the same molecule, the “percentage decrease in kynurenine levels from baseline to day 15” value [4] was “dose dependent” and the clearance mechanism [5] was “cleared predominantly by hepatic glucuronidation”.
For `Nc1nc2[nH]cc(CCc3ccc(C(=O)N[C@@H](CCC(=O)O)C(=O)O)cc3)c2c(=O)[nH]1` [pemetrexed, Pemetrexed, reference compound], the clearance mechanism [5] is given as “cleared by renal excretion”.
